Results taken from ChEMBL document CHEMBL4052828, “Discovery of 4-((7H-Pyrrolo[2,3-d]pyrimidin-4-yl)amino)-N-(4-((4-methylpiperazin-1-yl)methyl)phenyl)-1H-pyrazole-3-carboxamide (FN-1501), an FLT3- and CDK-Kinase Inhibitor with Potentially High Efficiency against Acute Myelocytic Leukemia” (J Med Chem, 2018).

Columns and labels:
[1] = biological target: T1, Receptor-type tyrosine-protein kinase FLT3 (Homo sapiens, UniProt P36888); experiment: Inhibition of human FLT3 using EAIYAAPFAKKK as substrate preincubated for 20 mins followed by [gamma-33P]-ATP addition measure after 120 mins by filter binding method
T1 sequence (P36888 whole entry): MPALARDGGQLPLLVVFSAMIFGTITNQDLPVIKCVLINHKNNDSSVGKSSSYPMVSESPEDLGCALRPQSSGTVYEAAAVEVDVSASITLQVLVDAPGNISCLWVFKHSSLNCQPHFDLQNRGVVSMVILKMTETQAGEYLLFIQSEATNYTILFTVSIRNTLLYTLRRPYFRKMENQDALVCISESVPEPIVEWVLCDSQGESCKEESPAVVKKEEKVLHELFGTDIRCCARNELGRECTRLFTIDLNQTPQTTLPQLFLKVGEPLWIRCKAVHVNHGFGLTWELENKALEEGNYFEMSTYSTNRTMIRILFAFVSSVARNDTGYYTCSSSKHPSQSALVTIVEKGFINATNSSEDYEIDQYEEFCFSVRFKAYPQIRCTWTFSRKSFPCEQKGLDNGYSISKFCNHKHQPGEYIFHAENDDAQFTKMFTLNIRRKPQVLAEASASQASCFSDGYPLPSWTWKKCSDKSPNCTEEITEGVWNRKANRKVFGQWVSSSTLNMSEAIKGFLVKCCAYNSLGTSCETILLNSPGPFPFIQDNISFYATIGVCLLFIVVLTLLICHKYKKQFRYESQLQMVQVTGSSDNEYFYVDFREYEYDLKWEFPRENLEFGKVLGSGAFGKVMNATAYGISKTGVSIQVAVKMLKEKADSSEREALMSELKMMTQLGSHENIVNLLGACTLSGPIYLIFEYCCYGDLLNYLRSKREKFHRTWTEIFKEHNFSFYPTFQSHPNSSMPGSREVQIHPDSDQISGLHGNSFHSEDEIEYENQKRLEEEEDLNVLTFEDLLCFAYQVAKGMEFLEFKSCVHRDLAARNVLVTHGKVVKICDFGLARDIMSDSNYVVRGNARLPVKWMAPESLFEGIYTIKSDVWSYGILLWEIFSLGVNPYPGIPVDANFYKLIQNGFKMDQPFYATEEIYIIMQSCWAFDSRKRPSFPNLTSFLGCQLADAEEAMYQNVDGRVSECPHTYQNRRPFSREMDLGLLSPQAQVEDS
Procedure, shortened: (§1)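 Compound preincubated with kinase 20 min at room temperature. Filter-binding read-out, curve-fitted IC50; mean ± SD of three independent experiments.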

MV4-11 [2] = experiment: Growth inhibition of human MV4-11 cells after 72 hrs by CellTiter-Glo assay; format: functional, cell-based; conditions: MV4-11, 72 h
Procedure, shortened: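 MV4-11 cells grown in IMDM with 10% FBS, 2% L-glutamine and 1% pen/strep at 37 °C, 5% CO2. Seeded at 10000 cells/well and exposed to compound at various concentrations for 72 h. Viability read by CellTiter-Glo luminescence.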

CDK2/Cyclin A1 = CDK2/Cyclin A1 (Homo sapiens, UniProt P24941); experiment: Inhibition of human CDK2/Cyclin A1 using histone H1 as substrate preincubated for 20 mins followed by [gamma-33P]-ATP addition measure after 120 mins by filter binding method; format: protein-complex assay; procedure, shortened: as §1
MV4-11 [3] = experiment: Growth inhibition of human MV4-11 cells at 1 uM after 72 hrs by CellTiter-Glo assay relative to control; format: functional; conditions: MV4-11, 72 h, read-out: GI
[4] = biological target: Receptor-type tyrosine-protein kinase FLT3 (Homo sapiens) (UniProt P36888); experiment: Inhibition of human FLT3 assessed as residual activity at 0.123 uM using EAIYAAPFAKKK as substrate preincubated for 20 mins followed by [gamma-33P]-ATP addition measure after 120 mins by filter binding method relative to control
[5] = biological target: CDK2/Cyclin A1 (Homo sapiens) (UniProt P24941+P78396); experiment: Inhibition of human CDK2/Cyclin A1 assessed as residual activity at 0.123 uM using histone H1 as substrate preincubated for 20 mins followed by [gamma-33P]-ATP addition measure after 120 mins by filter binding method relative to control; format: protein-complex assay
RS4-11 = experiment: Growth inhibition of human RS4:11 cells after 72 hrs by CellTiter-Glo assay; format: functional; conditions: RS4-11, 72 h
[6] = Intrinsic clearance in cynomolgus monkey liver microsomes by LC-MS/MS analysis; format: ADME, Macaca fascicularis, microsome; conditions: read-out: CLH
HCT-116 = experiment: Growth inhibition of human HCT116 cells after 72 hrs by CellTiter-Glo assay; format: functional; conditions: HCT-116, 72 h
[7] = Intrinsic clearance in mouse liver microsomes by LC-MS/MS analysis; format: ADME, microsome; conditions: read-out: CLH
MCF7 = experiment: Growth inhibition of human MCF7 cells after 72 hrs by CellTiter-Glo assay; format: functional; conditions: MCF7, 72 h
[8] = Terminal half life in rat liver microsomes by LC-MS/MS analysis; format: ADME, microsome; conditions: read-out: beta t1/2 (converted)
Procedure, shortened: (§2)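 Metabolic stability measured by incubating compound in human, rat, mouse, dog and monkey liver microsomes. Terminal t1/2 determined.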

[9] = Terminal half life in human liver microsomes by LC-MS/MS analysis; format: ADME, microsome; conditions: read-out: beta t1/2 (converted); procedure, shortened: as §2
MGC-803 = experiment: Growth inhibition of human MGC803 cells after 72 hrs by CellTiter-Glo assay; format: functional; conditions: MGC-803, 72 h
[10] = biological target: Cyclin-dependent kinase 4/cyclin D1 (Homo sapiens, UniProt P11802); experiment: Inhibition of human CDK4/Cyclin D1 using RB protein as substrate preincubated for 20 mins followed by [gamma-33P]-ATP addition measure after 120 mins by filter binding method; format: protein-complex assay
Chain of Cyclin-dependent kinase 4/cyclin D1 (P11802 whole entry): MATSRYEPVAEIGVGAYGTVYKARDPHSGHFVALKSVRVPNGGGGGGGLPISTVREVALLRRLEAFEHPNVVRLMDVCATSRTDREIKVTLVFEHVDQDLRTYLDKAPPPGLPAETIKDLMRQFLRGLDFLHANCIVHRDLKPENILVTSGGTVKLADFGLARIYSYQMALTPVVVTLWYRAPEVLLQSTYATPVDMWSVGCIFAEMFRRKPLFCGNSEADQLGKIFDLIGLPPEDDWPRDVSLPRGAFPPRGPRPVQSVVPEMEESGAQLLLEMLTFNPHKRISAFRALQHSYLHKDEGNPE
Chain of Cyclin-dependent kinase 4/cyclin D1 (P24385 whole entry, further chain): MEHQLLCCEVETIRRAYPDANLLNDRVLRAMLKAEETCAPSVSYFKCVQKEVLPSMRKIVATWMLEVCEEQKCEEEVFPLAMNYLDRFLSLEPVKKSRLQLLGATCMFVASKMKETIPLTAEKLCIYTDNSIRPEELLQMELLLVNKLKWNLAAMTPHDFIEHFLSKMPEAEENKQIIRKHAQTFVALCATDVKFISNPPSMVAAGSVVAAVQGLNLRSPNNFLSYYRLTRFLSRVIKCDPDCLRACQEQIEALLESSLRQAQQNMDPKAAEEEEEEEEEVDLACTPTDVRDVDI
Procedure, shortened: (§3)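 Compound preincubated with kinase 20 min at room temperature. Reaction started with 10 μM [γ-33P]ATP and run 120 min at 25°C. Filter-binding read-out, curve-fitted IC50; mean ± SD of three independent experiments.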

[11] = Terminal half life in cynomolgus monkey liver microsomes by LC-MS/MS analysis; format: ADME, Macaca fascicularis, microsome; conditions: read-out: beta t1/2 (converted); procedure, shortened: as §2
[12] = Intrinsic clearance in human liver microsomes by LC-MS/MS analysis; format: ADME, microsome; conditions: read-out: CLH
[13] = Intrinsic clearance in rat liver microsomes by LC-MS/MS analysis; format: ADME, microsome; conditions: read-out: CLH
[14] = Terminal half life in dog liver microsomes by LC-MS/MS analysis; format: ADME, Canis lupus familiaris, microsome; conditions: read-out: beta t1/2 (converted); procedure, shortened: as §2
[15] = Terminal half life in mouse liver microsomes by LC-MS/MS analysis; format: ADME, microsome; conditions: read-out: beta t1/2 (converted); procedure, shortened: as §2
CDK6/cyclin D1 = CDK6/cyclin D1 (Homo sapiens, UniProt Q00534); experiment: Inhibition of human CDK6/Cyclin D1 using RB protein as substrate preincubated for 20 mins followed by [gamma-33P]-ATP addition measure after 120 mins by filter binding method; format: protein-complex assay; procedure, shortened: as §3
Chain of CDK6/cyclin D1 (P24385 whole entry): as the sequence (P24385 whole entry, further chain) above
Chain of CDK6/cyclin D1 (Q00534 whole entry): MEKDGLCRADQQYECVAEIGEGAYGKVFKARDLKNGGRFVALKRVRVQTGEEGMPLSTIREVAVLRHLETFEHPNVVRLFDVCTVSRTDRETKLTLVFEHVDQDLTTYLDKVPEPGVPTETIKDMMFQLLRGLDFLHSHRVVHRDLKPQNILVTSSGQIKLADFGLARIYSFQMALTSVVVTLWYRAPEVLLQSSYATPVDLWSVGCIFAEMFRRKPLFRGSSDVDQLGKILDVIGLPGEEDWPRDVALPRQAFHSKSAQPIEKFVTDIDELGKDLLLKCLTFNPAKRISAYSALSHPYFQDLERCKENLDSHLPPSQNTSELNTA

[16] = Intrinsic clearance in dog liver microsomes by LC-MS/MS analysis; format: ADME, Canis lupus familiaris, microsome; conditions: read-out: CLH
NCI-H82 = experiment: Growth inhibition of human NCI-H82 cells after 72 hrs by CellTiter-Glo assay; format: functional; conditions: NCI-H82, 72 h

SMILES	IC50 [1]	IC50 (MV4-11 [2])	IC50 (CDK2/Cyclin A1)	inhibition of growth at 1 µM (MV4-11 [3])	other results
CCc1cc2c(Nc3c[nH]nc3C(=O)Nc3ccc(CN4CCOCC4)cc3)ncnc2s1	1.56 nM	34 nM	3.3 nM	–	–
Cc1cc2c(Nc3c[nH]nc3C(=O)Nc3ccc(CN4CCN(C)CC4)cc3)ncnc2s1	0.384 nM	–	–	–	–
O=C(Nc1ccc(CN2CCOCC2)cc1)c1n[nH]cc1Nc1cc(C(F)(F)F)nc2ccccc12	–	–	–	4.7%	Activity [4]: 83.2%; Activity [5]: 99.7%
O=C(Nc1ccc(CN2CCOCC2)cc1)c1n[nH]cc1Nc1ncnc2ccsc12	6.15 nM	35 nM	11.6 nM	–	–
COc1ccc2ncnc(Nc3c[nH]nc3C(=O)Nc3ccc(CN4CCOCC4)cc3)c2c1	3.78 nM	–	29.8 nM	53.1%	–
CN1CCN(Cc2ccc(NC(=O)c3n[nH]cc3Nc3ccnc4ccc(Br)cc34)cc2)CC1	4.84 nM	–	5.74 nM	97.2%	–
COc1ccc2c(Nc3c[nH]nc3C(=O)Nc3ccc(CN4CCN(C)CC4)cc3)ccnc2c1	197 nM	–	697 nM	22.6%	–
O=C(Nc1ccc(CN2CCOCC2)cc1)c1n[nH]cc1Nc1ncnc2ccccc12	0.588 nM	23 nM	5.3 nM	–	–
O=C(Nc1ccc(CN2CCOCC2)cc1)c1n[nH]cc1Nc1ncnc2sccc12	0.623 nM	–	3.36 nM	98.5%	GI50 (RS4-11): 170 nM; CLint scaled [6]: 171 mL/min/kg; GI50 (HCT-116): 580 nM; CLint scaled [7]: 765 mL/min/kg; GI50 (MCF7): 610 nM; half-life [8]: 7.08 min; half-life [9]: 8.28 min; GI50 (MGC-803): 210 nM; IC50 [10]: 2.4 nM; half-life [11]: 10.9 min; CLint scaled [12]: 165 mL/min/kg; CLint scaled [13]: 352 mL/min/kg; half-life [14]: 1.5 min; half-life [15]: 7.2 min; IC50 (CDK6/cyclin D1): 3.88 nM; CLint scaled [16]: 1330 mL/min/kg; GI50 (NCI-H82): 290 nM
Cc1csc2ncnc(Nc3c[nH]nc3C(=O)Nc3ccc(CN4CCOCC4)cc3)c12	1.37 nM	11 nM	1.08 nM	–	–
COc1ccc2nccc(Nc3c[nH]nc3C(=O)Nc3ccc(CN4CCN(C)CC4)cc3)c2c1	–	–	–	64.4%	Activity [4]: 10.4%; Activity [5]: 32.5%
O=C(Nc1ccc(CN2CCOCC2)cc1)c1n[nH]cc1Nc1nccc2ccccc12	42.4 nM	–	287 nM	50.4%	–
Cc1sc2ncnc(Nc3c[nH]nc3C(=O)Nc3ccc(CN4CCOCC4)cc3)c2c1C	3.52 nM	30 nM	7.34 nM	–	–
CN1CCN(Cc2ccc(NC(=O)c3n[nH]cc3Nc3ncnc4ccsc34)cc2)CC1	0.47 nM	23 nM	9.32 nM	–	IC50 [10]: 3.1 nM; IC50 (CDK6/cyclin D1): 4.11 nM
CCN(CC)Cc1ccc(NC(=O)c2n[nH]cc2Nc2ncnc3[nH]ccc23)cc1	0.13 nM	–	13.6 nM	–	–
CN1CCN(Cc2ccc(NC(=O)c3n[nH]cc3Nc3nccc4ccccc34)cc2)CC1	–	–	–	–	Activity [4]: 24.5%; Activity [5]: 60.5%
CN1CCN(Cc2ccc(NC(=O)c3n[nH]cc3Nc3ncnc4ccccc34)cc2)CC1	3.17 nM	–	8.27 nM	–	–
O=C(Nc1ccc(CN2CCOCC2)cc1)c1n[nH]cc1Nc1ccnc2ccccc12	–	–	–	42%	Activity [4]: 40.8%; Activity [5]: 57.7%
